Reference: ChEMBL document CHEMBL1795205, “The new 5- or 6-azapyrimidine and cyanuric acid derivatives of l-ascorbic acid bearing the free C-5 hydroxy or C-4 amino group at the ethylenic spacer: CD-spectral absolute configuration determination and biological activity evaluations” (Eur J Med Chem, 2011)
Calls of active or inactive are those of the source. The rule behind the calls is not given here.

How the values were obtained:
SW-620 [1] = experiment: Cytostatic activity against human SW620 cells assessed as inhibition of cell proliferation after 72 hrs by MTT assay; type: functional, cell-based; settings: SW-620, 72 h
Procedure, shortened: (§1)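 Monolayer cells grown in DMEM with 10% FBS were seeded on day 0 at 3000–6000 cells/well, set by each line's doubling time. Agents were added the next step in five 10-fold dilutions (0.01–100) for 72 h, with DMSO ≤0.1% and a solvent control. MTT absorbance was converted to percentage growth versus untreated wells on the same plate. Where all PGs exceeded 50, the top concentration was reported as ">". ANOVA/Tukey, p<0.05.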

MIA PaCa-2 [2] = experiment: Induction of cell cycle arrest in human MIAPaCa2 cells assessed as accumulation at G2/M phase at 5 uM after 48 hrs by flow cytometry (reference value: 9.35 +/- 0.92%); type: functional
HeLa [3] = experiment: Induction of cell cycle arrest in human HeLa cells assessed as accumulation at S phase at 5 uM after 24 hrs by flow cytometry relative to control; type: functional
Procedure, shortened: (§2)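 Cells were seeded at 3×10⁵ per well in 6-well plates and treated after overnight incubation for 24 and 48 h. They were trypsinized, washed three times in PBS, fixed in cold ethanol and stored at −20 °C. Pellets were washed twice in PBS and treated with RNase A at 37 °C for 15 min, then stained with PI for 30 min in the dark. DNA content was measured by flow cytometry.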

MIA PaCa-2 [4] = experiment: Induction of apoptosis in human MIAPaCa2 cells at 1 to 5 uM after 24 to 48 hrs by annexin V-/PI staining
HeLa [5] = experiment: Induction of cell cycle arrest in human HeLa cells assessed as accumulation at G1 phase at 1 uM after 48 hrs by flow cytometry relative to control; type: functional; procedure, shortened: as §2
MIA PaCa-2 [6] = experiment: Induction of cell cycle arrest in human MIAPaCa2 cells assessed as accumulation at subG1 phase at 1 uM after 48 hrs by flow cytometry (reference value: 0.20 +/- 0.06%); type: functional
HeLa [7] = experiment: Induction of cell cycle arrest in human HeLa cells assessed as accumulation at subG1 phase at 5 uM after 24 hrs by flow cytometry relative to control; type: functional; procedure, shortened: as §2
MIA PaCa-2 [8] = experiment: Induction of cell cycle arrest in human MIAPaCa2 cells assessed as accumulation at subG1 phase at 5 uM after 48 hrs by flow cytometry (reference value: 0.20 +/- 0.06%); type: functional
MIA PaCa-2 [9] = experiment: Induction of cell cycle arrest in human MIAPaCa2 cells assessed as accumulation at G2/M phase at 5 uM after 24 hrs by flow cytometry (reference value: 10.3 +/- 0.07%); type: functional
HeLa [10] = experiment: Induction of cell cycle arrest in human HeLa cells assessed as accumulation at subG1 phase at 5 uM after 48 hrs by flow cytometry relative to control; type: functional; procedure, shortened: as §2
MIA PaCa-2 [11] = experiment: Induction of cell cycle arrest in human MIAPaCa2 cells assessed as accumulation at G1 phase at 1 uM after 24 hrs by flow cytometry (reference value: 55.4 +/- 0.01%); type: functional; procedure, shortened: as §2
HeLa [12] = experiment: Induction of apoptosis in human HeLa cells at 1 to 5 uM after 24 to 48 hrs by annexin V/PI staining; type: functional, cell-based
Procedure, shortened: (§3)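 Cells were seeded on slides, incubated 24 h, then exposed to compound for 24 and 48 h. They were washed with PBS and binding buffer, incubated with annexin-V for 10 min, washed with binding buffer, and stained with PI.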

SW-620 [13] = experiment: Induction of apoptosis in human SW620 cells at 1 to 5 uM after 24 to 48 hrs by annexin V/PI staining; type: functional, cell-based; procedure, shortened: as §3
SW-620 [14] = experiment: Induction of cell cycle arrest in human SW620 cells assessed as accumulation at subG1 phase at 5 uM after 48 hrs by flow cytometry (reference value: 0.18 +/- 0.036%); type: functional
HeLa [15] = experiment: Induction of cell cycle arrest in human HeLa cells assessed as accumulation at S phase at 1 uM after 48 hrs by flow cytometry relative to control; type: functional; procedure, shortened: as §2
SW-620 [16] = experiment: Induction of cell cycle arrest in human SW620 cells assessed as accumulation at S phase at 5 uM after 24 hrs by flow cytometry (reference value: 37.7 +/- 0.01%); type: functional
HeLa [17] = experiment: Induction of cell cycle arrest in human HeLa cells assessed as accumulation at G1 phase at 5 uM after 48 hrs by flow cytometry relative to control; type: functional; procedure, shortened: as §2
SW-620 [18] = experiment: Induction of cell cycle arrest in human SW620 cells assessed as accumulation at S phase at 5 uM after 48 hrs by flow cytometry (reference value: 41.7 +/- 2.47%); type: functional
HeLa [19] = experiment: Induction of cell cycle arrest in human HeLa cells assessed as accumulation at G2/M phase at 1 uM after 48 hrs by flow cytometry relative to control; type: functional; procedure, shortened: as §2
HeLa [20] = experiment: Induction of cell cycle arrest in human HeLa cells assessed as accumulation at subG1 phase at 1 uM after 48 hrs by flow cytometry relative to control; type: functional; procedure, shortened: as §2
MIA PaCa-2 [21] = experiment: Induction of cell cycle arrest in human MIAPaCa2 cells assessed as accumulation at S phase at 5 uM after 48 hrs by flow cytometry (reference value: 46 +/- 8.13%); type: functional
SW-620 [22] = experiment: Induction of cell cycle arrest in human SW620 cells assessed as accumulation at G1 phase at 5 uM after 48 hrs by flow cytometry (reference value: 46.6 +/- 4.88%); type: functional
MIA PaCa-2 [23] = experiment: Induction of cell cycle arrest in human MIAPaCa2 cells assessed as accumulation at subG1 phase at 1 uM after 24 hrs by flow cytometry (reference value: 0.32 +/- 0.009%); type: functional
MIA PaCa-2 [24] = experiment: Induction of cell cycle arrest in human MIAPaCa2 cells assessed as accumulation at G1 phase at 5 uM after 48 hrs by flow cytometry (reference value: 44.7 +/- 7.21%); type: functional
MCF7 = experiment: Cytostatic activity against human MCF7 cells assessed as inhibition of cell proliferation after 72 hrs by MTT assay; type: functional, cell-based; settings: MCF7, 72 h; procedure, shortened: as §1

**Q.** Nc1ncn(C/C=C2\OC(=O)C(OCc3ccccc3)=C2OCc2ccccc2)c(=O)n1 was tested. Which IC50 (SW-620 [1]) did it give?
**A.** 5.62 µM

**Q.** What about the Activity (MIA PaCa-2 [2]) of the same compound?
**A.** 10.2%

**Q.** And the Activity (HeLa [3])?
**A.** 72.1%

**Q.** And the Activity (MIA PaCa-2 [4])?
**A.** inactive

**Q.** And the Activity (HeLa [5])?
**A.** 20.1%

**Q.** What about the Activity (MIA PaCa-2 [6]) of the same compound?
**A.** 0.18%

**Q.** What about the Activity (HeLa [7]) of the same compound?
**A.** 0%

**Q.** And the Activity (MIA PaCa-2 [8])?
**A.** 0.31%

**Q.** What about the Activity (MIA PaCa-2 [9]) of the same compound?
**A.** 7.05%

**Q.** And the Activity (HeLa [10])?
**A.** 0.23%

**Q.** And the Activity (MIA PaCa-2 [11])?
**A.** 55.6%

**Q.** What about the Activity (HeLa [12]) of the same compound?
**A.** inactive

**Q.** What about the Activity (SW-620 [13]) of the same compound?
**A.** inactive

**Q.** What about the Activity (SW-620 [14]) of the same compound?
**A.** 0.21%

**Q.** What about the Activity (HeLa [15]) of the same compound?
**A.** 65.6%

**Q.** And the Activity (SW-620 [16])?
**A.** 58.3%

**Q.** What about the Activity (HeLa [17]) of the same compound?
**A.** 23.9%

**Q.** What about the Activity (SW-620 [18]) of the same compound?
**A.** 51.8%

**Q.** What about the Activity (HeLa [19]) of the same compound?
**A.** 14.4%

**Q.** What about the Activity (HeLa [20]) of the same compound?
**A.** 0.02%

**Q.** What about the Activity (MIA PaCa-2 [21]) of the same compound?
**A.** 60.9%

**Q.** What about the Activity (SW-620 [22]) of the same compound?
**A.** 39.1%

**Q.** And the Activity (MIA PaCa-2 [23])?
**A.** 0.2%

**Q.** And the Activity (MIA PaCa-2 [24])?
**A.** 29%

**Q.** What about the IC50 (MCF7) of the same compound?
**A.** 3.49 µM
